Measurements from ChEMBL document CHEMBL6134784, “Furoxan-piplartine hybrids as effective NO donors and ROS inducers in PC3 cancer cells: design, synthesis, and biological evaluation” (RSC Med Chem, 2024).
Active and inactive are the calls of the source. The rule behind the calls is not given here.

Legend:
PC-3 [1] = experiment: Cell cycle arrest in human PC-3 cells assessed as down regulation of c-Myc gene expression at 0.24 uM measured after 3 hrs by qPCR analysis; type: functional, cell-based
In short: (§1)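 Seeded 1×10^5 cells per well in 6-well plates; PC3 treated 3 h. Total RNA extracted, qPCR; each target normalized to reference gene (β-actin) by efficiency-corrected ΔΔCt (Pfaffl) against a control calibrator sample, efficiencies from amplification profiles. Mean ± SEM of four independent experiments.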

PC-3 [2] = experiment: Induction of ROS generation in human PC-3 cells at 0.24 uM measured after 30 mins by CellROX reagent based confocal microscopy; type: functional, cell-based
In short: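 Confocal ROS imaging of PC3: cells loaded with 2.5 μM CellROX green plus 0.5 μM MitoTracker Red for 30 min at 37 °C, washed three times in PBS, imaged immediately; DMSO vehicle and H2O2 controls.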

PC-3 [3] = experiment: Cell cycle arrest in human PC-3 cells assessed as reduction in cell accumulation at G0/G1 phase in presence of antioxidant N-acetyl-L-cysteine at 0.24 uM measured after 3 hrs by propidium iodide staining based flow cytometry; type: functional
In short: (§2)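 PC3 cells seeded 1×10^5 per well in 6-well plates, exposed 3 h, with or without 1 mM N-acetyl-L-cysteine pretreatment; vehicle 0.1% DMSO. Harvested with trypsin-EDTA, fixed in 75% ethanol in PBS at 4 °C for 30 min, stained 1 h with RNase (1.5 mg mL^-1) and propidium iodide (90 μg mL^-1); DNA content by flow cytometry. Phase fractions compared with control by ANOVA/Tukey.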

PC-3 [4] = experiment: Cell cycle arrest in human PC-3 cells assessed as up regulation of CDKN1A gene expression at 0.24 uM measured after 3 hrs by qPCR analysis; type: functional, cell-based
PC-3 [5] = experiment: Induction of morphological changes in human PC-3 cells assessed as loss of adhesion at 0.24 uM measured after 24 hrs by phase contrast microscopy; type: functional, cell-based
In short: (§3)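 PC3 cells were seeded at 1×10^5 per well in 6-well plates and treated after 24 h, with or without 1 mM N-acetyl-L-cysteine. The same observation field was imaged by phase contrast microscopy at 1, 2, 3, 4 and 24 h. DMSO vehicle served as control.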

PC-3 [6] = experiment: Induction of apoptosis in human PC-3 cells assessed as effect on BAX gene expression at 0.24 uM measured after 3 hrs by qPCR analysis; type: functional, cell-based; in short: as §1
PC-3 [7] = experiment: Induction of morphological changes in human PC-3 cells assessed as reduction in cell density at 0.24 uM measured after 24 hrs by phase contrast microscopy; type: functional, cell-based; in short: as §3
PC-3 [8] = experiment: Induction of ROS generation in human PC-3 cells at 0.24 uM measured after 30 mins by CellROX reagent based flow cytometry; type: functional, cell-based
In short: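 PC3 seeded 1×10^5 per well in 6-well plates, after 24 h treated together with CellROX green (5 μM final) for 30 min at 37 °C; 0.1% DMSO negative control, 1 mM H2O2 positive control. Cells collected and CellROX-positive fraction measured by flow cytometry.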

PC-3 [9] = experiment: Effect on NFE2L2 gene expression in human PC-3 cells at 0.05 uM measured after 3 hrs by qPCR analysis; type: functional, cell-based; in short: as §1
PC-3 [10] = experiment: Induction of apoptosis in human PC-3 cells assessed as viable cells at 0.05 uM measured after 6 hrs by Alexa Fluor 488-annexin V/propidium iodide staining based flow cytometry (reference value: 89.37%); type: functional; conditions: read-out: Activity
PC-3 [11] = experiment: Induction of morphological changes in human PC-3 cells assessed as reduction in cell density at 0.05 uM measured after 24 hrs by phase contrast microscopy; type: functional, cell-based; in short: as §3
PC-3 [12] = experiment: Cell cycle arrest in human PC-3 cells assessed as down regulation of c-Myc gene expression at 0.05 uM measured after 3 hrs by qPCR analysis; type: functional, cell-based; in short: as §1
PC-3 [13] = experiment: Induction of morphological changes in human PC-3 cells assessed as reduction in cell density at 0.05 uM measured after 24 hrs in presence of antioxidant N-acetyl-L-cysteine by phase contrast microscopy; type: functional, cell-based; in short: as §3
PC-3 [14] = experiment: Induction of apoptosis in human PC-3 cells assessed as necrotic cells at 0.05 uM measured after 6 hrs by Alexa Fluor 488-annexin V/propidium iodide staining based flow cytometry (reference value: 1.28%); type: functional
PC-3 [15] = experiment: Induction of morphological changes in human PC-3 cells assessed as loss of adhesion at 0.05 uM measured after 24 hrs in presence of antioxidant N-acetyl-L-cysteine by phase contrast microscopy; type: functional, cell-based; in short: as §3
PC-3 [16] = experiment: Induction of apoptosis in human PC-3 cells assessed as effect on BCL2 gene expression at 0.05 uM measured after 3 hrs by qPCR analysis; type: functional, cell-based; in short: as §1
PC-3 [17] = experiment: Induction of morphological changes in human PC-3 cells assessed as loss of adhesion at 0.05 uM measured after 24 hrs by phase contrast microscopy; type: functional, cell-based; in short: as §3
PC-3 [18] = experiment: Cell cycle arrest in human PC-3 cells assessed as reduction in cell accumulation at G0/G1 phase in presence of antioxidant N-acetyl-L-cysteine at 0.05 uM measured after 3 hrs by propidium iodide staining based flow cytometry; type: functional; in short: as §2
PC-3 [19] = experiment: Cell cycle arrest in human PC-3 cells assessed as down regulation of CCND1 gene expression at 0.05 uM measured after 3 hrs by qPCR analysis; type: functional, cell-based; in short: as §1
PC-3 [20] = experiment: Cell cycle arrest in human PC-3 cells assessed as increase in cell accumulation at G2/M phase in presence of antioxidant N-acetyl-L-cysteine at 0.05 uM measured after 3 hrs by propidium iodide staining based flow cytometry; type: functional; in short: as §2
PC-3 [21] = experiment: Cell cycle arrest in human PC-3 cells assessed as up regulation of CDKN1A gene expression at 0.05 uM measured after 3 hrs by qPCR analysis; type: functional, cell-based; in short: as §1
PC-3 [22] = experiment: Induction of mitochondrial membrane potential loss in human PC-3 cells at 0.05 uM measured after 30 mins by MitoTracker Red based confocal microscopy; type: functional, cell-based
In short: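 Confocal imaging of PC3 cells loaded with CellROX Green (2.5 μM) and MitoTracker Red (0.5 μM) for 30 min at 37 °C, then three PBS washes and immediate capture. The MitoTracker dye stains intact mitochondria and diffuses out when membrane potential drops. Vehicle 0.1% DMSO served as negative control and 1 mM H2O2 as positive control.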

PC-3 [23] = experiment: Cytotoxicity against human PC-3 cells assessed as reduction in cell viability at 0.05 uM measured after 24 hrs by SRB assay; type: functional, cell-based
In short: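 SRB assay: PC3 seeded 1×10^4 per well, after 24 h exposed 24 h at 37 °C, 5% CO2 with or without 1 mM N-acetyl-L-cysteine; vehicle 0.1% DMSO. Fixed with 15% TCA at 4 °C for 1 h, dried, stained 0.4% sulforhodamine B, dye solubilized in 10 mM Tris, absorbance 540 nm; ANOVA/Tukey.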

PC-3 [24] = experiment: Induction of apoptosis in human PC-3 cells assessed as early apoptotic cells at 0.05 uM measured after 6 hrs by Alexa Fluor 488-annexin V/propidium iodide staining based flow cytometry (reference value: 6%); type: functional

COc1cc(/C=C/C(=O)N2CCC=CC2=O)cc(OC)c1OCCCOc1no[n+]([O-])c1S(=O)(=O)c1ccccc1
Activity (PC-3 [1]): Active | Activity (PC-3 [2]): Active | Activity (PC-3 [3]): Active | Activity (PC-3 [4]): Active | Activity (PC-3 [5]): Active; Partial Loss Of Adhesion Observed | Activity (PC-3 [6]): inactive | Activity (PC-3 [7]): Active | Activity (PC-3 [8]): Active

COc1cc(/C=C/C(=O)N2CCC=CC2=O)cc(OC)c1OCCCCCCCCCCCCOc1no[n+]([O-])c1S(=O)(=O)c1ccccc1
Activity (PC-3 [9]): Active | viability at 0.05 µM (PC-3 [10]): 12.6% | Activity (PC-3 [11]): Active | Activity (PC-3 [12]): Active | Activity (PC-3 [13]): inactive | Activity (PC-3 [14]): 0.87% | Activity (PC-3 [15]): inactive | Activity (PC-3 [16]): inactive | Activity (PC-3 [17]): Active; Partial Loss Of Adhesion Observed | Activity (PC-3 [18]): Active | Activity (PC-3 [19]): Active | Activity (PC-3 [20]): Active | Activity (PC-3 [21]): Active | Activity (PC-3 [22]): Active | Activity (PC-3 [23]): Active | Activity (PC-3 [24]): 6.6%
